Test results: ChEMBL document CHEMBL3525979, “Combined contributions of impaired hepatic CYP2C11 and intestinal breast cancer resistance protein activities and expression to increased oral glibenclamide exposure in rats with streptozotocin-induced diabetes mellitus” (Drug Metab Dispos, 2012); call rule not given here

Columns and labels:
Liver microsome [1] = test: Apparent hepatic clearance in streptozotocin-induced diabetes mellitus Sprague-Dawley rat liver microsomes assessed per mg protein at 4 uM after 60 mins; type: ADME; conditions: 1 h
How it was run: (§1)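 Liver microsomes (0.5 mg/mL protein) from control, STZ-diabetic or insulin-treated diabetic rats, 0.01 M phosphate buffer pH 7.4, 4 μM GLB (methanol <1%); 5 min preincubation at 37 °C, started with NADPH regenerating system. Stopped with 1 M HCl at 0, 5, 15, 30, 45, 60 min. GLB depletion measured by HPLC-fluorescence. AUC by linear trapezoid; Clapp = initial dose/AUC0-t; t1/2 = 0.693/terminal slope. Triplicate incubations; 4-5 rats.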

[2] = Terminal elimination half life in Sprague-Dawley rat model of streptozotocin-induced diabetes mellitus at 10 mg/kg, po by HPLC method; type: ADME, organism-based; design: dose 10 mg/kg, route oral; conditions: in vivo, read-out: beta t1/2 (converted)
How it was run: (§2)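 Rats given STZ 65 mg/kg i.p. in citrate buffer pH 4.5 (controls got buffer); diabetic if fasting glucose >11.1 mM at day 7; insulin group got protamine zinc insulin 5 U/kg s.c. twice daily for 4 weeks. On day 35, overnight-fasted rats dosed orally with 10 mg/kg in 0.5% CMC-Na; plasma by ethyl acetate extraction, HPLC fluorescence (ex 308/em 360 nm); non-compartmental analysis; n=6-7, mean ± S.D.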

[3] = Mean residence time in insulin treated Sprague-Dawley rat model of streptozotocin-induced diabetes mellitus at 10 mg/kg, po by HPLC method; type: ADME, organism-based; design: dose 10 mg/kg, route oral; conditions: in vivo
How it was run: (§3)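 Sprague-Dawley rats: diabetes induced by STZ 65 mg/kg i.p. in citrate buffer pH 4.5 (fasting glucose >11.1 mM at day 7). Insulin group received protamine zinc insulin 5 U/kg s.c. twice daily for 4 weeks. On day 35, overnight-fasted rats got GLB 10 mg/kg orally in 0.5% CMC-Na. Plasma GLB measured by HPLC with fluorescence detection (ex 308/em 360 nm). Non-compartmental analysis; n=6-7.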

Liver microsome [4] = test: Apparent hepatic clearance in insulin treated streptozotocin-induced diabetes mellitus Sprague-Dawley rat liver microsomes assessed per mg protein at 4 uM after 60 mins; type: ADME; conditions: 1 h; how it was run: as §1
Liver microsome [5] = test: Drug metabolism in normal Sprague-Dawley rat liver microsomes assessed as compound level at 4 uM after 60 mins (reference value: 2.06 +/- 0.12 ug/ml); type: ADME; conditions: 1 h
[6] = Terminal elimination half life in normal Sprague-Dawley rat at 10 mg/kg, po by HPLC method; type: ADME, organism-based; design: dose 10 mg/kg, route oral; conditions: in vivo, read-out: beta t1/2 (converted); how it was run: as §2
Liver microsome [7] = test: Drug metabolism in streptozotocin-induced diabetes mellitus Sprague-Dawley rat liver microsomes assessed as compound level at 4 uM after 60 mins (reference value: 2.0 +/- 0.13 ug/ml); type: ADME; conditions: 1 h
[8] = AUC (0 to t) in insulin treated Sprague-Dawley rat model of streptozotocin-induced diabetes mellitus at 10 mg/kg, po by HPLC method; type: ADME, organism-based; design: dose 10 mg/kg, route oral; conditions: in vivo; how it was run: as §3
Jejunum [9] = test: Drug absorption in normal Sprague-Dawley rat jejunum at 10 ug/ml in presence of 50 to 200 uM BCRP inhibitor novobiocin; type: ADME, tissue-based; conditions: in vivo
How it was run: (§4)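 Normal rats underwent in situ single-pass jejunal perfusion: saline preperfusion at 0.2 mL/min, 37 °C, for 20 min, then K-H buffer with GLB 10 μg/mL with or without novobiocin 50 or 200 μM. Effluent was collected every 15 min. Peff (cm/min) was calculated from GLB loss and the absorptive area of the segment; n=5.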

[10] = AUC (0 to t) in Sprague-Dawley rat model of streptozotocin-induced diabetes mellitus at 10 mg/kg, po by HPLC method; type: ADME, organism-based; design: dose 10 mg/kg, route oral; conditions: in vivo; how it was run: as §3
Jejunum [11] = test: Drug absorption in streptozotocin-induced diabetes mellitus Sprague-Dawley rat jejunum at 10 ug/ml after 30 mins of in situ single-pass perfusion relative to normal rat; type: ADME, tissue-based; conditions: in vivo, 0.5 h
How it was run: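 In situ single-pass jejunal perfusion in anaesthetized control and STZ-diabetic rats. The segment was preperfused with 0.9% saline at 0.2 mL/min, 37 °C, for 20 min, then perfused with K-H buffer containing GLB 10 μg/mL. Effluent was collected at 15-min intervals after a 30-min steady state. Cumulative absorption was calculated from GLB loss (HPLC); n=5.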

[12] = Tmax in Sprague-Dawley rat model of streptozotocin-induced diabetes mellitus at 10 mg/kg, po by HPLC method; type: ADME, organism-based; design: dose 10 mg/kg, route oral; conditions: in vivo; how it was run: as §2
Jejunum [13] = test: Drug absorption in normal Sprague-Dawley rat jejunum assessed as 200 uM BCRP inhibitor novobiocin-mediated increase in apparent effective permeability at 10 ug/ml measured at 90 mins of perfusion; type: ADME, tissue-based; design: scale not given: the % may be the effect or the level left; conditions: 1.5 h; how it was run: as §4
[14] = Cmax in Sprague-Dawley rat model of streptozotocin-induced diabetes mellitus at 10 mg/kg, po by HPLC method; type: ADME, organism-based; design: dose 10 mg/kg, route oral; conditions: in vivo; how it was run: as §3
Jejunum [15] = test: Drug absorption in normal Sprague-Dawley rat jejunum assessed as 200 uM BCRP inhibitor novobiocin-mediated increase in apparent effective permeability at 10 ug/ml measured at 45 mins of perfusion; type: ADME, tissue-based; design: scale not given: the % may be the effect or the level left; conditions: 0.75 h; how it was run: as §4
Liver microsome [16] = test: Drug metabolism in insulin treated streptozotocin-induced diabetes mellitus Sprague-Dawley rat liver microsomes assessed as compound level at 4 uM after 60 mins (reference value: 2.06 +/- 0.27 ug/ml); type: ADME; conditions: 1 h
[17] = AUC (0 to t) in normal Sprague-Dawley rat at 10 mg/kg, po by HPLC method; type: ADME, organism-based; design: dose 10 mg/kg, route oral; conditions: plasma; how it was run: as §3
[18] = AUC (0 to infinity) in Sprague-Dawley rat model of streptozotocin-induced diabetes mellitus at 10 mg/kg, po by HPLC method; type: ADME, organism-based; design: time infinity, dose 10 mg/kg, route oral; conditions: in vivo; how it was run: as §3
[19] = Drug excretion in normal Sprague-Dawley rat urine at 10 mg/kg, po by HPLC method; type: ADME, organism-based; design: dose 10 mg/kg, route oral; conditions: read-out: Drug excretion
How it was run: (§5)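 STZ-diabetic (65 mg/kg i.p.), insulin-treated or control rats were dosed with GLB 10 mg/kg orally on day 35 after overnight fast. Urine and feces were collected in metabolic cages at 6-h intervals to 36 h. For bile, the common bile duct was cannulated under pentobarbital and bile collected to 12 h. GLB measured by HPLC-fluorescence and expressed as % of dose.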

[20] = Half life in normal Sprague-Dawley rat liver microsomes at 4 uM after 60 mins; type: ADME; how it was run: as §1
[21] = Drug excretion in feces of Sprague-Dawley rat model of streptozotocin-induced diabetes mellitus at 10 mg/kg, po by HPLC method; type: ADME, organism-based; design: dose 10 mg/kg, route oral; conditions: faeces, read-out: Drug excretion; how it was run: as §5
[22] = Cmax in insulin treated Sprague-Dawley rat model of streptozotocin-induced diabetes mellitus at 10 mg/kg, po by HPLC method; type: ADME, organism-based; design: dose 10 mg/kg, route oral; conditions: in vivo; how it was run: as §3
[23] = Terminal elimination half life in insulin treated Sprague-Dawley rat model of streptozotocin-induced diabetes mellitus at 10 mg/kg, po by HPLC method; type: ADME, organism-based; design: dose 10 mg/kg, route oral; conditions: in vivo, read-out: beta t1/2 (converted); how it was run: as §2
[24] = Drug excretion in feces of insulin treated Sprague-Dawley rat model of streptozotocin-induced diabetes mellitus at 10 mg/kg, po by HPLC method; type: ADME, organism-based; design: dose 10 mg/kg, route oral; conditions: faeces, read-out: Drug excretion; how it was run: as §5
[25] = Apparent oral volume of distribution in insulin treated Sprague-Dawley rat model of streptozotocin-induced diabetes mellitus at 10 mg/kg, po by HPLC method; type: ADME, organism-based; design: dose 10 mg/kg, route oral; conditions: in vivo; how it was run: as §3

CLH(app) (Liver microsome [1]): 52 µL/min/mg
half-life [2]: 5.11 h
MRT [3]: 8.15 h
CLH(app) (Liver microsome [4]): 176 µL/min/mg
Drug uptake (Liver microsome [5]): 0.07 µg/mL
half-life [6]: 4.55 h
Drug uptake (Liver microsome [7]): 0.52 µg/mL
AUC(0-t) [8]: 2380 ng·h/mL
Drug absorption (Jejunum [9]): Active
AUC(0-t) [10]: 13300 ng·h/mL
Drug absorption (Jejunum [11]): 35%
Tmax [12]: 7.2 h
Activity (Jejunum [13]): 32%
Cmax [14]: 1250 ng/mL
Activity (Jejunum [15]): 25%
Drug uptake (Liver microsome [16]): 0.09 µg/mL
AUC(0-t) [17]: 2350 ng·h/mL
AUC(0-inf) [18]: 15200 ng·h/mL
dose excreted [19]: 0.0042%
half-life at 4 µM [20]: 0.207 h
dose excreted [21]: 40%
Cmax [22]: 250 ng/mL
half-life [23]: 8.18 h
dose excreted [24]: 50%
Vd/F [25]: 36.8 L/kg
SMILES: COc1ccc(Cl)cc1C(=O)NCCc1ccc(S(=O)(=O)NC(=O)NC2CCCCC2)cc1 [GLYBURIDE]
